Assay type in all cases: functional, cell-based
Assay [1] deals with PC-3M. Briefly: Anti-invasive activity against human PC3M cells at 50 nM.
Assay [2] concerns PC-3M. Briefly: Antiproliferative activity against human PC3M cells at 5 to 50 nM by MTT assay. On the technique in general: Formazan colour is commonly taken as a measure of viable cells.
Assay [3] has as its system PC-3M. Briefly: Cytotoxicity against human PC3M cells at 50 nM by MTT assay.
Assay [4] deals with PC-3M. Briefly: Effect on paracellular permeability of human PC3M cells. Put shortly: (§1)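 PC-3M grown at confluency on Transwell filters in complete medium until TER developed. Tetramethylrhodamine-dextran (4 kDa, 1 mg/mL in HBSS) added to upper chamber, HBSS in lower.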
The test system of assay [5] is PC-3M. Briefly: Effect on paracellular permeability of calcitonin-treated human PC3M cells. The essentials:
as §1

Assay [6] deals with PC-3M. Briefly: Effect on baseline transepithelial resistance in human PC3M cells. The essentials:
(§2)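 PC-3M plated at confluency on Transwell filters (0.4 µm pores) in complete medium with 25 mM Hepes, pH 7.4. Cultured with or without CT (50 nM). TER measured in duplicate wells every 12 h with a voltohmmeter. Values blank-subtracted (filter plus bathing medium) and normalized to filter area.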

The subject of assay [7] is PC-3M. Briefly: Effect on calcitonin-stimulated decrease in transepithelial resistance in human PC3M cells. The essentials:
as §2

Active and inactive are the calls of the source. The calls are words filed in the database; no cut-off is given here.

With `C/C1=C\[C@H](OC(=O)NCc2ccccc2)C[C@@](C)(O)/C=C/[C@H](C(C)C)CC/C(C)=C/CC1`, the result in assay [1] and in assay [2] was Active.
With `C/C1=C\[C@H](O)C[C@@](C)(O)/C=C/[C@H](C(C)C)C[C@@H](O)/C(C)=C/CC1`, the outcome in assay [1] was Active. In addition, the outcome in assay [3] was inactive.
Regarding `C/C1=C\[C@H](OC(=O)NCCCl)C[C@@](C)(O)/C=C/[C@H](C(C)C)CC/C(C)=C/CC1`, the result in assay [1] and in assay [2] was Active.
With `C/C1=C\C[C@@H](O)/C(C)=C/[C@H](O)C[C@@](C)(O)/C=C/[C@H](C(C)C)CC1`, the outcome in assay [1] was Active.
As for `C/C1=C\[C@H](O)C[C@@](C)(O)/C=C/[C@H](C(C)C)CC/C(CO)=C/CC1`, the result in assay [1] was Active.
Take `C/C1=C\CC/C(CO)=C/[C@H](O)C[C@@](C)(O)/C=C/[C@H](C(C)C)CC1`: the result in assay [1] was Active.
As for `CCNC(=O)O[C@H]1/C=C(\C)CC/C=C(\C)CC[C@@H](C(C)C)/C=C/[C@](C)(O)C1`, the outcome in assay [1], in assay [4], in assay [5], in assay [2], in assay [6] and in assay [7] was Active.

For the origin of these results see ChEMBL document CHEMBL1143960.
